Source: ChEMBL document CHEMBL1156568, “3-(1H-tetrazol-5-yl)-1,4,5,6-tetrahydro-cyclopentapyrazole (MK-0354): a partial agonist of the nicotinic acid receptor, G-protein coupled receptor 109a, with antilipolytic but no vasodilatory activity in mice” (J Med Chem, 2008)
Blank lines part the entries; values can stand above or below the molecule they belong to. Active and inactive are the calls of the source. No cut-off for these calls is given here.

Assays:
[1] = Volume of distribution in C57BL/6 mouse at 5 mg/kg, iv and 10 mg/kg, po; assay type: ADME, organism-based; details: in vivo
Summary of the method: (§1)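 Male C57BL/6 mice dosed IV at 5.0 mg/kg in PBS, or by oral gavage at 10 mg/kg in PBS. Clearance is blood clearance. Cmax and Tmax come from oral dosing. Half-life is terminal. Oral bioavailability is also reported.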

[2] = Cmax in C57BL/6 mouse at 5 mg/kg, iv and 10 mg/kg, po; assay type: ADME, organism-based; details: in vivo; summary of the method: as §1
[3] = Tmax in C57BL/6 mouse at 5 mg/kg, iv and 10 mg/kg, po; assay type: ADME, organism-based; details: in vivo; summary of the method: as §1
[4] = Half life in C57BL/6 mouse at 5 mg/kg, iv and 10 mg/kg, po; assay type: ADME, organism-based; details: in vivo; summary of the method: as §1
[5] = Oral bioavailability in C57BL/6 mouse at 10 mg/kg, po; assay type: ADME, organism-based; details: in vivo; summary of the method: as §1
Mus musculus [6] = assay: Reduction in plasma FFA level in ip dosed C57BL/6 mouse; assay type: functional; details: C57BL/6, Plasma
Summary of the method: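 Male C57BL/6 mice, at least 8 weeks old, fasted 16 h, then dosed ip in saline. Plasma FFA was measured by an enzymatic NEFA assay, and compound levels in the same plasma by LC-MS/MS.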

Mus musculus [7] = species on record: Mus musculus; assay: Vasodilation effect in C57BL/6 mouse assessed as increase in blood flow relative to baseline; assay type: functional, organism-based
Summary of the method: (§2)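 Male C57BL/6 mice, 8-10 weeks, ~25 g, anesthetized with Nembutal ip (80 mg/kg). After 10 min, ear blood flow was recorded by laser Doppler imaging: 3 min baseline, then ip dosing (5 mL/kg) through a preinserted syringe, reading ~15 min. Vehicle was PBS, 40% HPBCD or 0.5% methylcellulose. Result expressed as % change in perfusion over baseline.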

Adipocyte = assay: Inhibition isoproterenol-stimulated lipolysis in human adipocytes
Mus musculus [8] = species on record: Mus musculus; assay: Inhibition of PGD2-induced vasodilation response in C57BL/6 mouse assessed as blood flow; assay type: functional, organism-based; summary of the method: as §2
Mus musculus [9] = species on record: Mus musculus; assay: Inhibition of nicotinic acid-induced vasodilation response in C57BL/6 mouse assessed as blood flow; assay type: functional, organism-based; summary of the method: as §2
[10] = molecular target: Hydroxycarboxylic acid receptor 3 (Homo sapiens) (UniProt P49019); assay: Agonist activity against GPR109b assessed as forskolin-induced cAMP accumulation relative to nicotinic acid; assay type: functional
Sequence of Hydroxycarboxylic acid receptor 3 (Homo sapiens) (P49019 whole entry): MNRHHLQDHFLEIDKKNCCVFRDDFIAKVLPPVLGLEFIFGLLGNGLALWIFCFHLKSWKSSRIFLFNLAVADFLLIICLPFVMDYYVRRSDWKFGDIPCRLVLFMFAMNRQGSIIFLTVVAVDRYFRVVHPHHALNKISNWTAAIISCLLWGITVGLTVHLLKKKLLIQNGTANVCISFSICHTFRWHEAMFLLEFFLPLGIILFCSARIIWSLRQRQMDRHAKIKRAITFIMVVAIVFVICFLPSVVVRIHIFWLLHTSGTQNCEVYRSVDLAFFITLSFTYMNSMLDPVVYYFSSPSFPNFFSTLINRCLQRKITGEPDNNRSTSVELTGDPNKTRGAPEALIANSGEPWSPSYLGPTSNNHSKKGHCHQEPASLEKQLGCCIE

Vd [1]: 13 L/kg | Cmax [2]: 16 µM | Tmax [3]: 4.98 min | half-life [4]: 10 h | bioavailability [5]: 93%
Structure (SMILES): C1Cc2[nH]nc(-c3nnn[nH]3)c2C1

Structure (SMILES): O=C(O)c1cccnc1 [NIACIN]
ED50 (Mus musculus [6]): 9.7 mg/kg

Structure (SMILES): O=C(O)c1n[nH]c2c1CCC2
Activity (Mus musculus [7]): Dose-dependent effect

IC50 (Adipocyte): 3.1 µM | Activity [10]: inactive
Structure (SMILES): C1Cc2[nH]nc(-c3nn[nH]n3)c2C1
ED50 (Mus musculus [6]): 3.1 mg/kg | Activity (Mus musculus [8]): inactive | Activity (Mus musculus [9]): Active
